Columns and labels:
[1] = molecular target: T1, 3-hydroxy-3-methylglutaryl-coenzyme A reductase (Rattus norvegicus, UniProt P51639); test: Inhibition of HMG-CoA reductase in Sprague-Dawley rat liver microsomes; set-up: species or system Microsome
T1 sequence (P51639 whole entry): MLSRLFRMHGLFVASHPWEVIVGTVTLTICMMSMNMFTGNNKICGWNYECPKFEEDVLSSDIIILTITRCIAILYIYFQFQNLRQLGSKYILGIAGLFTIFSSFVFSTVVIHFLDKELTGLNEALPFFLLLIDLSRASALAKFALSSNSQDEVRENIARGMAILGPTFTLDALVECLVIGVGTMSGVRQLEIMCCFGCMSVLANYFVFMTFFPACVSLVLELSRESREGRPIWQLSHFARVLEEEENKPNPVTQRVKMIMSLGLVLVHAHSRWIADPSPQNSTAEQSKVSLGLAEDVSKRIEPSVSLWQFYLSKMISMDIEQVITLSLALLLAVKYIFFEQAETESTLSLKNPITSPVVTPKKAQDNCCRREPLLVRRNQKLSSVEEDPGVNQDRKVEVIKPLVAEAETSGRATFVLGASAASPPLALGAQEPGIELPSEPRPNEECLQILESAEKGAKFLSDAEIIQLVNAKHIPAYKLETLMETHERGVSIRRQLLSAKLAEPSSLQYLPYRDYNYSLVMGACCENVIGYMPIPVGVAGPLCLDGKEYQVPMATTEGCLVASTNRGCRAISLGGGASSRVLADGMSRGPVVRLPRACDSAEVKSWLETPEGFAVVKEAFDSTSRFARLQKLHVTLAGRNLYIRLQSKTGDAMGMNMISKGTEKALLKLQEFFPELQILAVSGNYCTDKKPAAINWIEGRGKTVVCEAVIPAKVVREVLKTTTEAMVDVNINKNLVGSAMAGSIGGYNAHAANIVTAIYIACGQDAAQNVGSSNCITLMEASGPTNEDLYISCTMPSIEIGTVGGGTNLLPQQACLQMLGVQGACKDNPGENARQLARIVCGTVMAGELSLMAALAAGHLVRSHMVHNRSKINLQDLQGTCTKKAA
Outline: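 Rat liver microsomes (35 µg/mL) in 100 mM NaH2PO4, 10 mM imidazole, 10 mM EDTA, preincubated with compound in DMSO 0.5 h on ice; 14C-HMG-CoA (0.024 µCi) with 15 mM NADPH and 25 mM DTT added, 0.75 h at 37 °C. Stopped with HCl, lactonized to mevalonolactone, anion-exchange resin separation, scintillation counting; IC50 by curve fit.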

[2] = test system: Hepatocyte; test: Inhibition of cholesterol synthesis in rat hepatocytes; format: functional, cell-based
Outline: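 Frozen rat hepatocytes on collagen-coated wells, 10^5 cells/well, grown 24 h in DMEM/10% FBS/10 mM HEPES. Compound preincubation 4 h, then 1 µCi/mL 14C acetic acid for 4 h more.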

[3] = test system: L6; test: Inhibition of cholesterol synthesis in rat L6 cells; format: functional, cell-based
[4] = test system: Hepatocyte; test: Ratio of IC50 for cholesterol synthesis in rat myocytes to rat hepatocytes; format: functional
[5] = test system: Syrian golden hamster; test: Inhibition of cholesterol synthesis in Goldern Syrian hamster blood at 10 mg/kg, po after 2 to 4 hrs relative to control; format: functional; details: Mesocricetus auratus, read-out: Inhibition
Outline: (§1)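 Hamsters on chow with 2.5% cholestyramine from 3 days prior; oral gavage of vehicle or compound (10 mpk), n = 8/group. At 2 h (2–4 h arm) or 4 h (4–6 h arm) postdose, i.p. 80 µCi 14C sodium acetate in 0.9% NaCl; euthanized 2 h later, cardiac blood, plasma saponified and extracted, 14C cholesterol counted; % change vs untreated controls.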

[6] = test system: Cavia porcellus; test: Reduction of LDL level in chow fed Hartley guinea pig serum at 20 mg/kg/day, po for 7 days relative to rosuvastatin; format: functional, Hartely; set-up: scale not given: the % may be the effect or the level left
Outline: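 Male Hartley guinea pigs (300–500 g) on chow diet 5025, acclimated ≥1 week; vehicle or compound suspension by daily oral gavage at 10 or 20 mpk (n = 8/group) for 7 days; sacrificed 2 h after final dose; LDL cholesterol as mean % change from vehicle group.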

[7] = test system: Syrian golden hamster; test: Inhibition of cholesterol synthesis in Golden Syrian hamster blood at 10 mg/kg, po after 4 to 6 hrs relative to control; format: functional; details: Mesocricetus auratus, read-out: Inhibition; outline: as §1
[8] = test system: Cavia porcellus; test: Reduction of LDL level in po dosed Hartley guinea pig plasma after 7 days; format: functional; details: Hartely, 168 h

Structure (SMILES)	IC50 [1] [nM]	IC50 [2] [nM]	IC50 [3] [nM]	Ratio IC50 [4]	% change in cholesterol synthesis vs control at 10 mg/kg [5] [%]	Activity [6] [%]	Percent change in cholesterol synthesis vs control at 10 mg/kg [7] [%]	ED50 [8] [mg/kg]
Cc1cccc(CN(C)C(=O)c2nn(-c3ccc(F)cc3)c(CC[C@@H](O)C[C@@H](O)CC(=O)[O-])c2C(C)C)c1.[Na+]	6.1	0.6	4800	8000	-72	-15		
CC(C)c1c(C(=O)N(C)Cc2ccc(F)cc2F)nn(-c2ccc(F)cc2)c1CC[C@@H](O)C[C@@H](O)CC(=O)[O-].[Na+]	7	2.1	4400	2100	-82	-32	-17	
CC(C)c1c(C(=O)N(C)Cc2cccc(F)c2F)nn(-c2ccc(F)cc2)c1CC[C@@H](O)C[C@@H](O)CC(=O)[O-].[Na+]	9	0.6	5700	9500	-81	-45	-22	
CC(C)c1c(C(=O)N(C)[C@@H](C)c2ccccc2)nn(-c2ccc(F)cc2)c1CC[C@@H](O)C[C@@H](O)CC(=O)O		3.5	41000					
CC(C)c1c(C(=O)N2CCCC2c2ccccc2)nn(-c2ccc(F)cc2)c1CC[C@@H](O)C[C@@H](O)CC(=O)O (some centres not stated)	7.3	4	130					
CC(C)c1c(C(=O)N2CCCC(c3ccccc3)C2)nn(-c2ccc(F)cc2)c1CC[C@@H](O)C[C@@H](O)CC(=O)O (some centres not stated)	1.5	0.4	680		-80		-15	
CC(C)c1c(C(=O)N2CCC[C@H](c3ccccc3)C2)nn(-c2ccc(F)cc2)c1CC[C@@H](O)C[C@@H](O)CC(=O)O	2	0.3			-78			
COc1ccc(CNC(=O)c2nn(-c3ccc(F)cc3)c(CC[C@@H](O)C[C@@H](O)CC(=O)O)c2C(C)C)cc1	2.8	0.4	460					
COCc1cccc(CNC(=O)c2nn(-c3ccc(F)cc3)c(CC[C@@H](O)C[C@@H](O)CC(=O)[O-])c2C(C)C)c1.[Na+]	7	0.7	1800	2600	-71	-42	-19	
CC(C)c1c(C(=O)NCc2cccc(C#N)c2)nn(-c2ccc(F)cc2)c1CC[C@@H](O)C[C@@H](O)CC(=O)O	2.2	1.4	2400					
CC(C)c1c(CC[C@@H](O)C[C@@H](O)CC(=O)O)nn(-c2ccc(F)cc2)c1C(=O)NCc1ccccc1	520							
Cc1ccc(CN(C)C(=O)c2nn(-c3ccc(F)cc3)c(CC[C@@H](O)C[C@@H](O)CC(=O)O)c2C(C)C)cc1	9.9	1.8	4000					
CC(C)c1c(C(=O)N(C)Cc2ccccc2F)nn(-c2ccc(F)cc2)c1CC[C@@H](O)C[C@@H](O)CC(=O)O	4.8	0.5	17000		-69		-30	
CCN(Cc1ccccc1)C(=O)c1nn(-c2ccc(F)cc2)c(CC[C@@H](O)C[C@@H](O)CC(=O)O)c1C(C)C	3.8	5.5	4400					
CC(C)c1c(C(=O)N(C)Cc2cccc(F)c2)nn(-c2ccc(F)cc2)c1CC[C@@H](O)C[C@@H](O)CC(=O)O	3.9	0.2	6000		-65			
CC(C)c1c(C(=O)N(Cc2ccccc2)C(C)C)nn(-c2ccc(F)cc2)c1CC[C@@H](O)C[C@@H](O)CC(=O)O	9.8	10	9800					
CC(C)c1c(C(=O)N(C)Cc2ccc(F)cc2)nn(-c2ccc(F)cc2)c1CC[C@@H](O)C[C@@H](O)CC(=O)O	6.6	0.5	6000		-71			
CC(C)c1c(C(=O)NCc2ccc(C(=O)N(C)C)cc2)nn(-c2ccc(F)cc2)c1CC[C@@H](O)C[C@@H](O)CC(=O)O	25	23	21000					
CC(C)c1c(C(=O)N2CCCCC2c2ccccc2)nn(-c2ccc(F)cc2)c1CC[C@@H](O)C[C@@H](O)CC(=O)O (some centres not stated)	6.1	1.1	330					
COc1ccc(CN(C)C(=O)c2nn(-c3ccc(F)cc3)c(CC[C@@H](O)C[C@@H](O)CC(=O)O)c2C(C)C)cc1	12	0.3	5800		-57			
CC(C)c1c(C(=O)NCc2ccc(F)cc2)nn(-c2ccc(F)cc2)c1CC[C@@H](O)C[C@@H](O)CC(=O)O	3.8	0.7	490					
Cc1ccc(CNC(=O)c2nn(-c3ccc(F)cc3)c(CC[C@@H](O)C[C@@H](O)CC(=O)[O-])c2C(C)C)cc1.[Na+]	1.9	0.9	730	810	-74	-41	-15	3.6
CC(C)c1c(C(=O)N(C)Cc2ccccc2)nn(-c2ccc(F)cc2)c1CC[C@@H](O)C[C@@H](O)CC(=O)[O-].[Na+]	5.9	0.2	3100	16000	-61	-20	-16	
CC(C)c1c(C(=O)NCc2ccccc2)nn(-c2ccc(F)cc2)c1CC[C@@H](O)C[C@@H](O)CC(=O)O	4.7	0.3	100					
COCc1c(C(C)C)nc(C(C)C)c(/C=C/[C@@H](O)C[C@@H](O)CC(=O)O)c1-c1ccc(F)cc1 [CERIVASTATIN]		1.7	3					

Source: ChEMBL document CHEMBL1140700, “Substituted pyrazoles as hepatoselective HMG-CoA reductase inhibitors: discovery of (3R,5R)-7-[2-(4-fluoro-phenyl)-4-isopropyl-5-(4-methyl-benzylcarbamoyl)-2H-pyrazol-3-yl]-3,5-dihydroxyheptanoic acid (PF-3052334) as a candidate for the treatment of hypercholesterolemia” (J Med Chem, 2008)
